Results: ChEMBL document CHEMBL1124792, “Synthesis and structure-activity relationships of 5-substituted 6,8-difluoroquinolones, including sparfloxacin, a new quinolone antibacterial agent with improved potency” (1990)
In brackets after ≈: the same amount, converted by molar mass.

What was measured:
Type in all cases: functional
Enterobacter cloacae = test: In vitro antibacterial activity against Enterobacter cloacae 963
Mus musculus [1] = species on record: Mus musculus; test: Oral efficacy against Pseudomonas aeruginosa 12 on Systemic Infections in Mice
In short: (§1)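 Groups of at least 10 male Std-ddY mice (20 ± 2 g) were infected ip, with S. pyogenes A65 at 3×10^7 cells or P. aeruginosa 12 at 4×10^3 cells. Compounds were suspended in 0.2% sodium carboxymethylcellulose and given orally at 0 and 6 h postinfection. The result is reported as ED50 in mg/kg.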

Pseudomonas aeruginosa [2] = test: In vitro antibacterial activity against Pseudomonas aeruginosa 12
In short: (§2)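 Two-fold agar dilution MIC on Mueller-Hinton agar (pH 7.4), following the Japan Society of Chemotherapy MIC Committee method. Inoculum was about 10⁶ CFU, and growth was read after 20 h at 37 °C. MIC is reported in µg/mL.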

Klebsiella pneumoniae = test: In vitro antibacterial activity against Klebsiella pneumoniae 13; in short: as §2
Serratia marcescens [3] = test: In vitro antibacterial activity against Serratia marcescence S-9; in short: as §2
[4] = tested on: Staphylococcus epidermidis; test: In vitro antibacterial activity against Streptococcus epidermis 8; in short: as §2
Staphylococcus aureus [5] = test: In vitro antibacterial activity against Staphylococcus aureus 209P JC-1; in short: as §2
Pseudomonas aeruginosa [6] = test: In vitro antibacterial activity against Pseudomonas aeruginosa IFO 3445; in short: as §2
Streptococcus pyogenes = test: In vitro antibacterial activity against Streptococcus pyogenes A65; in short: as §2
Mus musculus [7] = species on record: Mus musculus; test: Oral efficacy against Streptococcus pyogenes A65 on Systemic Infections in Mice; in short: as §1
Moraxella bovis = test: In vitro antibacterial activity against glucose nonfermenter Moraxella bovis P-7101; in short: as §2
Enterococcus faecalis = test: In vitro antibacterial activity against Streptococcus faecalis 2473; in short: as §2
Staphylococcus aureus [8] = test: In vitro antibacterial activity against Staphylococcus aureus 50774; in short: as §2
Escherichia coli [9] = test: In vitro antibacterial activity against Escherichia coli P-5101; in short: as §2
Escherichia coli [10] = test: In vitro antibacterial activity against Escherichia coli NIHJ JC-2; in short: as §2
Serratia marcescens [11] = test: In vitro antibacterial activity against Serratia marcescene S-9; in short: as §2

Question: With CC1CN(c2c(F)c(O)c3c(=O)c(C(=O)O)cn(C4CC4)c3c2F)CCN1 (stereo not given) as the compound, how does the MIC (Enterobacter cloacae) read?
Answer: The MIC was 0.05 µg/mL (≈ 0.132 µM).

Question: And the ED50 (Mus musculus [1])?
Answer: The ED50 was 5.97 mg/kg.

Question: And the MIC (Pseudomonas aeruginosa [2])?
Answer: The MIC was 0.78 µg/mL (≈ 2.06 µM).

Question: What about the MIC (Klebsiella pneumoniae) of the same compound?
Answer: Its MIC is 0.1 µg/mL (≈ 0.264 µM).

Question: And the MIC (Serratia marcescens [3])?
Answer: Its MIC is 0.1 µg/mL (≈ 0.264 µM).

Question: And the MIC [4]?
Answer: Its MIC is 0.1 µg/mL (≈ 0.264 µM).

Question: What about the MIC (Staphylococcus aureus [5]) of the same compound?
Answer: Its MIC is 0.2 µg/mL (≈ 0.527 µM).

Question: And the MIC (Pseudomonas aeruginosa [6])?
Answer: The MIC was 0.78 µg/mL (≈ 2.06 µM).

Question: What about the MIC (Streptococcus pyogenes) of the same compound?
Answer: Its MIC is 0.78 µg/mL (≈ 2.06 µM).

Question: What about the ED50 (Mus musculus [7]) of the same compound?
Answer: Its ED50 is 12.5 mg/kg.

Question: What about the MIC (Moraxella bovis) of the same compound?
Answer: The MIC was 1.56 µg/mL (≈ 4.11 µM).

Question: And the MIC (Enterococcus faecalis)?
Answer: The MIC was 1.56 µg/mL (≈ 4.11 µM).

Question: What about the MIC (Staphylococcus aureus [8]) of the same compound?
Answer: The MIC was 0.2 µg/mL (≈ 0.527 µM).

Question: And the MIC (Escherichia coli [9])?
Answer: Its MIC is 0.025 µg/mL (≈ 0.0659 µM).

Question: And the MIC (Escherichia coli [10])?
Answer: Its MIC is 0.025 µg/mL (≈ 0.0659 µM).

Question: Which results are given for Nc1c(F)c(N2CCNC(CF)C2)c(F)c2c1c(=O)c(C(=O)O)cn2C1CC1 (stereo not given)?
Answer: MIC (Enterobacter cloacae): 0.025 µg/mL (≈ 0.0631 µM); ED50 (Mus musculus [1]): 7.02 mg/kg; MIC (Pseudomonas aeruginosa [2]): 0.2 µg/mL (≈ 0.505 µM); MIC (Klebsiella pneumoniae): 0.025 µg/mL (≈ 0.0631 µM); MIC (Serratia marcescens [3]): 0.1 µg/mL (≈ 0.252 µM); MIC [4]: 0.0125 µg/mL (≈ 0.0315 µM); MIC (Staphylococcus aureus [5]): 0.025 µg/mL (≈ 0.0631 µM); MIC (Pseudomonas aeruginosa [6]): 0.39 µg/mL (≈ 0.984 µM); MIC (Streptococcus pyogenes): 0.2 µg/mL (≈ 0.505 µM); ED50 (Mus musculus [7]): 17.4 mg/kg; MIC (Moraxella bovis): 0.39 µg/mL (≈ 0.984 µM); MIC (Enterococcus faecalis): 0.39 µg/mL (≈ 0.984 µM); MIC (Staphylococcus aureus [8]): 0.0125 µg/mL (≈ 0.0315 µM); MIC (Escherichia coli [9]): 0.0063 µg/mL (≈ 0.0159 µM); MIC (Escherichia coli [10]): 0.0063 µg/mL (≈ 0.0159 µM)

Question: C[C@@H]1CN(c2c(F)c(N)c3c(=O)c(C(=O)O)cn(C4CC4)c3c2F)C[C@H](C)N1C was tested. Which MIC (Enterobacter cloacae) did it give?
Answer: Its MIC is 0.05 µg/mL (≈ 0.123 µM).

Question: And the ED50 (Mus musculus [1])?
Answer: The ED50 was 2.21 mg/kg.

Question: What about the MIC (Pseudomonas aeruginosa [2]) of the same compound?
Answer: The MIC was 0.39 µg/mL (≈ 0.96 µM).

Question: What about the MIC (Klebsiella pneumoniae) of the same compound?
Answer: Its MIC is 0.1 µg/mL (≈ 0.246 µM).

Question: And the MIC (Serratia marcescens [3])?
Answer: The MIC was 0.2 µg/mL (≈ 0.492 µM).

Question: What about the MIC [4] of the same compound?
Answer: Its MIC is 0.05 µg/mL (≈ 0.123 µM).

Question: What about the MIC (Staphylococcus aureus [5]) of the same compound?
Answer: Its MIC is 0.05 µg/mL (≈ 0.123 µM).

Question: And the MIC (Pseudomonas aeruginosa [6])?
Answer: The MIC was 0.78 µg/mL (≈ 1.92 µM).

Question: What about the MIC (Streptococcus pyogenes) of the same compound?
Answer: The MIC was 0.39 µg/mL (≈ 0.96 µM).

Question: What about the ED50 (Mus musculus [7]) of the same compound?
Answer: Its ED50 is 5.64 mg/kg.

Question: And the MIC (Moraxella bovis)?
Answer: Its MIC is 0.78 µg/mL (≈ 1.92 µM).

Question: And the MIC (Enterococcus faecalis)?
Answer: The MIC was 0.39 µg/mL (≈ 0.96 µM).

Question: And the MIC (Staphylococcus aureus [8])?
Answer: Its MIC is 0.025 µg/mL (≈ 0.0615 µM).

Question: What about the MIC (Escherichia coli [9]) of the same compound?
Answer: The MIC was 0.0125 µg/mL (≈ 0.0308 µM).

Question: What about the MIC (Escherichia coli [10]) of the same compound?
Answer: The MIC was 0.025 µg/mL (≈ 0.0615 µM).

Question: Which results are given for CC1CN(c2c(F)c(F)c3c(=O)c(C(=O)O)cn(C4CC4)c3c2F)CCN1 (stereo not given)?
Answer: MIC (Enterobacter cloacae): 0.025 µg/mL (≈ 0.0656 µM); ED50 (Mus musculus [1]): 2.46 mg/kg; MIC (Pseudomonas aeruginosa [2]): 0.78 µg/mL (≈ 2.05 µM); MIC (Klebsiella pneumoniae): 0.05 µg/mL (≈ 0.131 µM); MIC [4]: 0.2 µg/mL (≈ 0.524 µM); MIC (Staphylococcus aureus [5]): 0.2 µg/mL (≈ 0.524 µM); MIC (Pseudomonas aeruginosa [6]): 0.78 µg/mL (≈ 2.05 µM); MIC (Streptococcus pyogenes): 1.56 µg/mL (≈ 4.09 µM); ED50 (Mus musculus [7]): 17.3 mg/kg; MIC (Moraxella bovis): 1.56 µg/mL (≈ 4.09 µM); MIC (Enterococcus faecalis): 3.13 µg/mL (≈ 8.21 µM); MIC (Staphylococcus aureus [8]): 0.2 µg/mL (≈ 0.524 µM); MIC (Serratia marcescens [11]): 0.2 µg/mL (≈ 0.524 µM); MIC (Escherichia coli [9]): 0.0063 µg/mL (≈ 0.0165 µM); MIC (Escherichia coli [10]): 0.0125 µg/mL (≈ 0.0328 µM)

Question: Which results are given for C[C@@H]1CN(c2c(F)c(N)c3c(=O)c(C(=O)O)cn(C4CC4)c3c2F)C[C@@H](C)N1 (relative stereo)?
Answer: MIC (Enterobacter cloacae): 0.1 µg/mL (≈ 0.255 µM); ED50 (Mus musculus [1]): 6.33 mg/kg; MIC (Pseudomonas aeruginosa [2]): 0.78 µg/mL (≈ 1.99 µM); MIC (Klebsiella pneumoniae): 0.1 µg/mL (≈ 0.255 µM); MIC (Serratia marcescens [3]): 0.39 µg/mL (≈ 0.994 µM); MIC [4]: 0.0125 µg/mL (≈ 0.0319 µM); MIC (Staphylococcus aureus [5]): 0.025 µg/mL (≈ 0.0637 µM); MIC (Pseudomonas aeruginosa [6]): 0.78 µg/mL (≈ 1.99 µM); MIC (Streptococcus pyogenes): 0.39 µg/mL (≈ 0.994 µM); ED50 (Mus musculus [7]): 7.38 mg/kg; MIC (Moraxella bovis): 0.78 µg/mL (≈ 1.99 µM); MIC (Enterococcus faecalis): 0.39 µg/mL (≈ 0.994 µM); MIC (Staphylococcus aureus [8]): 0.025 µg/mL (≈ 0.0637 µM); MIC (Escherichia coli [9]): 0.0125 µg/mL (≈ 0.0319 µM); MIC (Escherichia coli [10]): 0.0125 µg/mL (≈ 0.0319 µM)

Question: C[C@@H]1CN(c2c(F)c(N)c3c(=O)c(C(=O)O)cn(C4CC4)c3c2F)C[C@H](C)N1 [SPARFLOXACIN] was tested. Which MIC (Enterobacter cloacae) did it give?
Answer: The MIC was 0.05 µg/mL (≈ 0.127 µM).

Question: And the ED50 (Mus musculus [1])?
Answer: The ED50 was 1.57 mg/kg.

Question: And the MIC (Pseudomonas aeruginosa [2])?
Answer: The MIC was 0.39 µg/mL (≈ 0.994 µM).

Question: And the MIC (Klebsiella pneumoniae)?
Answer: The MIC was 0.05 µg/mL (≈ 0.127 µM).

Question: What about the MIC (Serratia marcescens [3]) of the same compound?
Answer: The MIC was 0.2 µg/mL (≈ 0.51 µM).

Question: What about the MIC [4] of the same compound?
Answer: The MIC was 0.05 µg/mL (≈ 0.127 µM).

Question: And the MIC (Staphylococcus aureus [5])?
Answer: The MIC was 0.05 µg/mL (≈ 0.127 µM).

Question: What about the MIC (Pseudomonas aeruginosa [6]) of the same compound?
Answer: Its MIC is 0.39 µg/mL (≈ 0.994 µM).

Question: And the MIC (Streptococcus pyogenes)?
Answer: The MIC was 0.39 µg/mL (≈ 0.994 µM).

Question: And the ED50 (Mus musculus [7])?
Answer: The ED50 was 3.36 mg/kg.

Question: What about the MIC (Moraxella bovis) of the same compound?
Answer: Its MIC is 0.39 µg/mL (≈ 0.994 µM).

Question: And the MIC (Enterococcus faecalis)?
Answer: Its MIC is 0.78 µg/mL (≈ 1.99 µM).

Question: What about the MIC (Staphylococcus aureus [8]) of the same compound?
Answer: The MIC was 0.05 µg/mL (≈ 0.127 µM).

Question: What about the MIC (Escherichia coli [9]) of the same compound?
Answer: Its MIC is 0.0125 µg/mL (≈ 0.0319 µM).

Question: What about the MIC (Escherichia coli [10]) of the same compound?
Answer: Its MIC is 0.0125 µg/mL (≈ 0.0319 µM).
